Results published in ChEMBL document CHEMBL3085773, “A general method for making peptide therapeutics resistant to serine protease degradation: application to dipeptidyl peptidase IV substrates” (J Med Chem, 2013).
Each block holds one compound with its values, some of them ahead of it. Peptide text beside a SMILES is read from it.

Assays:
[1] = target: Dipeptidyl peptidase 4 (Sus scrofa, UniProt P22411); assay: Stability of the compound assessed as porcine DPP4-mediated compound degradation at 0.1 mM measured over 30 mins by reverse-phase HPLC/MS analysis; type: ADME; conditions: pig, 0.5 h, 100 µM
Outline: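 Peptide (0.1 mM) incubated at 37 °C with DPP IV purified from porcine kidney (10 mU/mL) in 50 mM HEPES, 0.14 M NaCl, pH 8.0. Samples taken at set times and quenched with 10% (v/v) 0.1 M HCl. Intact peptide quantified by reverse-phase HPLC-MS and expressed as percent of the time-0 amount.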

[2] = target: Trypsin (Sus scrofa, UniProt P00761); assay: Stability of the compound assessed as porcine pancreatic trypsin-mediated compound degradation at 0.1 mM after 10 secs by reverse-phase HPLC/MS analysis; type: ADME; conditions: pig, isolated protein, 10 s, 100 µM
Outline: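 Peptide (0.1 mM) incubated at 37 °C with 100 nM purified porcine pancreatic trypsin in 50 mM Tris-HCl, 20 mM CaCl₂, pH 8.0. Timed samples were acid-quenched with 10% (v/v) 0.1 M HCl, then analysed by reverse-phase HPLC-MS. Mean ± range of two independent experiments.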

[3] = target: Chymotrypsinogen A (Bos taurus) (UniProt P00766); assay: Stability of the compound assessed as bovine pancreatic chymotrypsin-mediated compound degradation at 0.1 mM after 10 secs by reverse-phase HPLC/MS analysis; conditions: cow, isolated protein, 10 s, 100 µM
[4] = target: DPP4 (dipeptidyl peptidase 4) (Homo sapiens, UniProt P27487); assay: Metabolic stability in human plasma assessed as half life of DPP4-mediated compound degradation; type: ADME
[5] = target: DPP4 (dipeptidyl peptidase 4) (Rattus norvegicus, UniProt P14740); assay: Metabolic stability in rat serum assessed as half life of DPP4-mediated compound degradation; type: ADME, cell-free
[6] = target: Dipeptidyl peptidase 4 (Homo sapiens, UniProt P27487); assay: Competitive inhibition of human recombinant DPP4 using AP-pNA as substrate preincubated for 30 mins followed by substrate addition measured after 30 mins by spectrophotometric analysis
Dipeptidyl peptidase 4 (Homo sapiens, UniProt P27487), sequence (P27487 whole entry): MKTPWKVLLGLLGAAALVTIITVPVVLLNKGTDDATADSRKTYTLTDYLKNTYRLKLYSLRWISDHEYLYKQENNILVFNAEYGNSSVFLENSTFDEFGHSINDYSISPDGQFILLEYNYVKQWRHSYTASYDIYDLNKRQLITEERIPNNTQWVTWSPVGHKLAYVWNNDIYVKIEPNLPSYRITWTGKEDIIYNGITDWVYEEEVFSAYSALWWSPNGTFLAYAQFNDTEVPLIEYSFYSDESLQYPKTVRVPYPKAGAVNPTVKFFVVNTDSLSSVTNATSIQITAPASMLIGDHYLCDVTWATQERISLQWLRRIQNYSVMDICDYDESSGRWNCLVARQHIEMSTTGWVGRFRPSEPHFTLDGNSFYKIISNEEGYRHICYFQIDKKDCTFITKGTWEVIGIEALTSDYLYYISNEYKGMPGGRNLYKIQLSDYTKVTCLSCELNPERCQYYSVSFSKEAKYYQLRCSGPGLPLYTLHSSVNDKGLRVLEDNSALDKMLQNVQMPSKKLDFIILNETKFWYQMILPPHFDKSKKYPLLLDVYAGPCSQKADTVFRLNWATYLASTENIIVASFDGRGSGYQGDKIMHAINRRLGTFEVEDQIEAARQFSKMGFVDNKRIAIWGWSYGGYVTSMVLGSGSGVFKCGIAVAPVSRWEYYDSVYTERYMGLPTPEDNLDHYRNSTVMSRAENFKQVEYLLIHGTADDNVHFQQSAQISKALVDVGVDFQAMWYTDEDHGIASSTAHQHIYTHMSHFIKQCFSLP

Dipeptidyl peptidase 4 (Sus scrofa, UniProt P22411), sequence (P22411 whole entry): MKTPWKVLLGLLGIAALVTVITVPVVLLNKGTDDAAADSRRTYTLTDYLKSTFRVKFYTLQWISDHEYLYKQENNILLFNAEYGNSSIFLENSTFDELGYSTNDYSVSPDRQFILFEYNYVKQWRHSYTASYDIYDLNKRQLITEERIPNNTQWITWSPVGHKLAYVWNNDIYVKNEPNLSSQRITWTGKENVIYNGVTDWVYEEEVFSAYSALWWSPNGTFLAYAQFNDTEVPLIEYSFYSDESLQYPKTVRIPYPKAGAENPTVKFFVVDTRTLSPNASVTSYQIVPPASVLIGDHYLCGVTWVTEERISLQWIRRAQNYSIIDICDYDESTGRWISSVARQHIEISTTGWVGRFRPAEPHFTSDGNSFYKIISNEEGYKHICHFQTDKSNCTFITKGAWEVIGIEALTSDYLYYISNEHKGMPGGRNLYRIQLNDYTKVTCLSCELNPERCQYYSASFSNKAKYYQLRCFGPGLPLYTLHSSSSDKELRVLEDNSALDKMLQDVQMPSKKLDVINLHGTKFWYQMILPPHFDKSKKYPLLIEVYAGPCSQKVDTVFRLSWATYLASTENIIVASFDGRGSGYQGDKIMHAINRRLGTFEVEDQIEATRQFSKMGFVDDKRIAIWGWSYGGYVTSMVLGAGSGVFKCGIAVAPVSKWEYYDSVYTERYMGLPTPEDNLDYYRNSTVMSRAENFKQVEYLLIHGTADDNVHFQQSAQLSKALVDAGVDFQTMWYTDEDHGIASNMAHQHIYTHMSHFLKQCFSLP
DPP4 (dipeptidyl peptidase 4) (Rattus norvegicus, UniProt P14740), sequence (P14740 whole entry): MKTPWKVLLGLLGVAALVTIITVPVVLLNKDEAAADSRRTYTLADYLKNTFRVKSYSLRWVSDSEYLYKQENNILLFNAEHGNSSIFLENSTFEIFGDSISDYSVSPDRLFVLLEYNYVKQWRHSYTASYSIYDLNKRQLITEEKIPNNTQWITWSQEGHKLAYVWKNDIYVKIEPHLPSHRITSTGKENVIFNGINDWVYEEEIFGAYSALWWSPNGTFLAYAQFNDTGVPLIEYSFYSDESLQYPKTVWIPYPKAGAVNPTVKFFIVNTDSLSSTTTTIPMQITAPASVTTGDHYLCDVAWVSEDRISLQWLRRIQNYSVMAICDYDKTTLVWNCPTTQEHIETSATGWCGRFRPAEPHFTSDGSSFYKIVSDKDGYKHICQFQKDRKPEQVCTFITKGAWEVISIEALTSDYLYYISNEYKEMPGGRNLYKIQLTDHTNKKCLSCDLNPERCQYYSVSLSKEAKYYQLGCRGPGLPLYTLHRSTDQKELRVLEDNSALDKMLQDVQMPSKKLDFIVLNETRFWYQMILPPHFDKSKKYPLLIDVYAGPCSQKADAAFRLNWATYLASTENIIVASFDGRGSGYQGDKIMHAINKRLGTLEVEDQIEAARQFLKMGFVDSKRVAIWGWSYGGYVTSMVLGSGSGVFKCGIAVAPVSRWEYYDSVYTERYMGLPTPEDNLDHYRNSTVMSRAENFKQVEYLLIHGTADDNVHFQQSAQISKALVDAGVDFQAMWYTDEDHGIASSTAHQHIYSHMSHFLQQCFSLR
DPP4 (dipeptidyl peptidase 4) (Homo sapiens, UniProt P27487), sequence (P27487 whole entry): as the sequence (P27487 whole entry) above
Trypsin, sequence (P00761 whole entry): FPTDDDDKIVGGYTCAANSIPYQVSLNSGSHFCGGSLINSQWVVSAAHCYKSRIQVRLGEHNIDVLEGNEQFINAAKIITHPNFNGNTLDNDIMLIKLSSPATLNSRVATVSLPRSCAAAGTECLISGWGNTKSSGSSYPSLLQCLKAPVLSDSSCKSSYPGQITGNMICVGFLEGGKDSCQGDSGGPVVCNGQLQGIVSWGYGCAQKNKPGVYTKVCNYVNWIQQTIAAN

SMILES: CC[C@H](C)[C@H](NC(=O)[C@H](Cc1ccccc1)NC(=O)[C@H](CCC(=O)O)NC(=O)[C@H](CCCCN)NC(=O)[C@H](C)NC(=O)[C@H](C)NC(=O)[C@H](CCC(N)=O)NC(=O)CNC(=O)[C@H](CCC(=O)O)NC(=O)[C@H](CC(C)C)NC(=O)[C@H](Cc1ccc(O)cc1)NC(=O)[C@H](CO)NC(=O)[C@H](CO)NC(=O)[C@@H](NC(=O)[C@H](CC(=O)O)NC(=O)[C@H](CO)NC(=O)[C@@H](NC(=O)[C@H](Cc1ccccc1)NC(=O)[C@@H](NC(=O)CNC(=O)[C@H](CCC(=O)O)NC(=O)[C@H](C)NC(=O)[C@@H](N)Cc1c[nH]cn1)[C@@H](C)O)[C@@H](C)O)C(C)C)C(=O)N[C@@H](C)C(=O)N[C@@H](Cc1c[nH]c2ccccc12)C(=O)N[C@@H](CC(C)C)C(=O)N[C@H](C(=O)N[C@@H](CCCCN)C(=O)NCC(=O)N[C@@H](CCCNC(=N)N)C(N)=O)C(C)C
Stability [1]: Stable
Stability [2]: Unstable
Stability [3]: Unstable

half-life [4]: 15 min
SMILES: CC[C@H](C)[C@H](NC(=O)[C@H](CCCNC(=N)N)NC(=O)[C@H](CC(=O)O)NC(=O)[C@H](CCSC)NC(=O)[C@H](CCCCN)NC(=O)[C@H](CCCNC(=N)N)NC(=O)CNC(=O)[C@H](Cc1ccccc1)NC(=O)[C@H](CS)NC(=O)CNC(=O)[C@H](CO)NC(=O)CNC(=O)[C@H](CCC(N)=O)NC(=O)[C@@H](NC(=O)[C@H](CCSC)NC(=O)[C@H](CCCCN)NC(=O)[C@@H]1CCCN1C(=O)[C@@H](N)CO)C(C)C)C(=O)N[C@@H](CO)C(=O)N[C@@H](CO)C(=O)N[C@@H](CO)C(=O)N[C@@H](CO)C(=O)NCC(=O)N[C@@H](CC(C)C)C(=O)NCC(=O)N[C@@H](CS)C(=O)N[C@@H](CCCCN)C(=O)N[C@H](C(=O)N[C@@H](CC(C)C)C(=O)N[C@@H](CCCNC(=N)N)C(=O)N[C@@H](CCCNC(=N)N)C(=O)N[C@@H](Cc1cnc[nH]1)C(N)=O)C(C)C

half-life [5]: 5 min
Ki [6]: 142 µM
SMILES: CC(C)[C@H](N)C(=O)N1CCC[C@H]1C(=O)N[C@@H](CC(=O)O)C(=O)N1CCC[C@H]1C(=O)N[C@@H](CCCNC(=N)N)C(N)=O (H-VPDPR-NH2)
